# Screening data deposited in PubChem BioAssay by Sanford-Burnham Center for Chemical Genomics.
# The list is not random: actives were taken first. Their share in the collection is about 4.1%.
# Mdm2-MdmX inh – disrupts the human Mdm2-MdmX interaction. SaOS-2 split-luciferase Mdm2/MdmX complementation, luminescence. inhibition, % at 8 µM. 330,000 compounds, 3% hits;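 active means inhibition of at least 50% at 8 µM in the primary screen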
# Apaf-1 inh – inhibitors of human Apaf-1 apoptosome. O14727. reconstituted apoptosome caspase-3 activity, DEVD-Rh110 fluorescence. inhibition, % at 20 µM. 330,000 compounds, 0.71% hits. AID 489030; active means inhibition of at least 40% at 20 µM;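 further: plate controls were DMSO wells for no effect and DEVD-CHO caspase inhibitor wells for full effect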
#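 Material: reconstituted apoptosome with Apaf-1, cytochrome c, caspase-9, procaspase-3, dATP / Buffer or medium: pH 7.5 Hepes buffer with CHAPS, BSA, DTT / Also added: cytochrome c with DEVD-Rh110 / Schedule: compound with Apaf-1, dATP, procaspase-3 30 min, then 50 min reaction, room temperature / Technique: rhodamine 110 fluorescence at Ex 480/Em 540 nm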
# CHOP UPR activ – apoptotic UPR (CHOP) activation; CHO-CHOP luciferase reporter, luminescence; percent of tunicamycin response over DMSO baseline; activation, % at 10 µM; 330,000 compounds, 0.34% hits; AID 449763;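 active means at 10 µM dose, activation of 40% or more, normalized to positive control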;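 further: 100% = tunicamycin at 10 µg/mL and 0% = DMSO alone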
#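 System: CHO-CHOP luciferase reporter cell line | Buffer or medium: F12 medium containing 10% fetal bovine serum | Doses: One dose, 10 µM in 0.5% DMSO | Times: 6 h compound exposure at 37 °C after overnight seeding | Signal: Luciferase luminescence | Read-out: % activation vs tunicamycin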
# UBC13 polyUb – blocks human UBC13 polyubiquitin chain formation. inhibition, % at 20 µM. P61088. 330,000 compounds, 0.47% hits. TR-FRET; in the data active means inhibition above about 45%, passing the limit was not always enough
# Target sequence (P61088 whole entry, looked up): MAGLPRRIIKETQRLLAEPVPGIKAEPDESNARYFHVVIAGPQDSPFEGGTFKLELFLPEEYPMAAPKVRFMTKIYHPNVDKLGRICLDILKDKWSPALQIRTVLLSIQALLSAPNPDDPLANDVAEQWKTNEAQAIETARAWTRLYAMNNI
# UPR XBP1 act – adaptive UPR (XBP1) activation. CHO-XBP1 luciferase reporter, IRE1-XBP1 UPR activation, luminescence; percent of tunicamycin response, DMSO as zero. activation, % at 20 µM. 330,000 compounds, 0.33% hits. AID 463104;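 active means versus positive control, 20 µM dose yields 30% or more activation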;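 further: 100% = tunicamycin at 10 µg/mL and 0% = DMSO only wells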
#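 Test system: CHO-XBP1 luciferase reporter cells | Buffer or medium: Serum-containing F12 medium, 10% FBS | Schedule: 6 h compound exposure at 37 °C, 5% CO2 | Detection: Steady-Glo luciferase glow luminescence, 10 min after reagent addition | Read-out basis: Activation, % of tunicamycin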
# Mdm2-MdmX conf – confirmation of human Mdm2/MdmX interaction inhibitors | Mdm2-MdmX binding, luminescent assay | 10,000 compounds, 55% hits | AID 489028 | shares compounds with Mdm2-MdmX inh | inhibition, % at 8 µM; in the data active means inhibition above about 40%
# FLuc counter – full-length luciferase inhibition in Mdm2/MdmX counter-screen; 6,200 compounds, 77% hits; inhibition, % at 8 µM; shares compounds with Mdm2-MdmX inh; SaOS-2 full-length luciferase counterscreen, luminescence; AID 504607;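 active means mean inhibition at 8 µM reaching about 37%, which flags the compound as non-specific, limit read from the data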;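 further: p53-null SaOS-2 cells with luciferase driven by a doxycycline-inducible promoter; compound on cells about two nights before reading with doxycycline added after day one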
# Active calls of the source: *; nt = no result shown.
SMILES,Mdm2-MdmX inh,Apaf-1 inh,CHOP UPR activ,UBC13 polyUb,UPR XBP1 act,Mdm2-MdmX conf,FLuc counter
COc1ccc(C(=O)NC2CCCc3ccccc32)cc1[N+](=O)[O-] (configuration not stated),67.5*,-0.8,0.8,2.7,-0.5,57.7*,53.4*
O=C1/C(=C/c2cccc([N+](=O)[O-])c2)CCc2ccccc21,4.0,13.8,3.8,15.1,1.9,nt,nt
CSCCOC(=O)C1=C(C)NC(=O)NC1c1ccc2c(c1)OCO2 (configuration not stated),7.9,4.7,0.3,-2.4,-2.6,nt,nt
O=C(OCC(=O)N1CCC(Cc2ccccc2)CC1)c1cncc(Br)c1,3.4,13.7,1.0,8.6,-3.3,nt,nt
C=CCn1c(Sc2ncc([N+](=O)[O-])s2)n[nH]c1=O,66.4*,3.2,-9.0,-0.1,-9.7,87.5*,56.2*
COc1ccc(-c2nc3cc(C)ccn3c2NCc2ccc3c(c2)OCO3)cc1,3.0,2.3,4.3,6.8,2.1,nt,nt
O=C(Nc1cccc2c1CCCC2)c1cc([N+](=O)[O-])ccc1Cl,62.1*,7.2,-0.1,-0.2,-5.0,21.1,nt
Oc1ccc(Cl)cc1-c1cc(-c2ccccc2Cl)[nH]n1,0.4,2.2,5.2,0.9,4.8,nt,nt
Cc1c(C(=O)N/N=C/c2ccc(N(C)C)cc2)[nH]c2ccc(Cl)cc12,64.7*,-5.9,-1.1,-8.1,24.7,51.3*,69.2*
Cc1cccc(NC(=O)c2cc(-c3cccnc3)nc3c(C)cccc23)n1,50.3*,21.0,-0.3,11.1,-5.2,1.8,nt
O=C(N/N=C/c1ccccn1)c1ccc(N/N=C/c2ccccn2)cc1,-59.7,9.6,3.7,-32.0,7.0,nt,nt
CC1CCN(CC2C(=O)O[C@@H]3C[C@@]4(C)CCC[C@H](C)C4=C[C@H]23)CC(C)(C)C1 (some centres not stated),64.6*,12.8,1.6,9.1,-3.6,42.6*,43.7*
Cc1ccc(C)c(-n2nnnc2Sc2nnnn2-c2ccccc2)c1,100.1*,5.3,5.8,8.2,-2.9,78.8*,52.2*
CCOc1ccc(NC(=O)CNC(=O)c2ccc(OC)cc2)cc1,26.4,-18.5,-0.2,5.3,-1.6,nt,nt
Cc1c(C(=O)Nc2nccs2)oc2ccc(F)cc12,-39.6,-14.3,2.7,4.6,-0.7,nt,nt
O=S(=O)(c1cnc(Cl)c(Br)c1)N1CCN(c2ncccn2)CC1,28.5,-11.8,0.8,1.5,-2.9,nt,nt
O=C(O)CCN1C(=O)c2ccc(NC(=O)c3cccs3)cc2C1=O,-11.7,-14.1,-2.2,11.5,1.8,nt,nt
O=C(NCc1csc2ccccc12)Nc1cc(Cl)cc(Cl)c1,69.1*,1.1,1.5,-0.6,1.3,16.9,nt
Brc1ccc(-c2nn3c(-c4ccco4)nnc3s2)o1,12.2,25.5,-2.6,-73.8,2.0,nt,nt
CCC(C)NC(=O)c1ccccc1-c1nc2ccccc2[nH]1 (configuration not stated),23.2,-9.6,-2.8,1.9,-2.3,nt,nt
CCOC(=O)c1ccc(NC(=O)CSc2ccc(-c3ccccn3)nn2)cc1,69.6*,3.2,1.3,-13.1,-0.9,52.6*,58.9*
COc1cc(-c2cc(C(=O)Nc3ccc(S(=O)(=O)Nc4ncccn4)cc3)c3ccccc3n2)cc(OC)c1OC,12.6,-2.5,2.1,27.9,-0.5,nt,nt
CCCCNC(=O)c1cn(CC)c2ccc(S(=O)(=O)N3CCCCCC3)cc2c1=O,2.4,21.7,0.0,13.8,-3.7,nt,nt
CCOC(=O)c1ccc(NC(=O)Cn2ncc(Cl)c(Cl)c2=O)cc1,88.7*,-1.1,1.0,7.1,-8.7,100.2*,51.4*
COc1ccc(/C=N/N2C(=O)C3C4C=CC(CC4)C3C2=O)c(OC)c1 (configuration not stated),6.0,-3.0,1.4,6.8,4.0,nt,nt
SMILES,Mdm2-MdmX inh,Apaf-1 inh,CHOP UPR activ,UBC13 polyUb,UPR XBP1 act,Mdm2-MdmX conf,FLuc counter
COc1cccc(CN2CCCC(C(=O)Nc3ccc(-c4cscn4)cc3)C2)c1 (configuration not stated),-5.7,14.6,2.3,-5.0,-0.8,nt,nt
C/C(=N\NC(=O)c1ccc2nc[nH]c2c1)c1ccc([N+](=O)[O-])cc1,0.5,-8.8,0.0,-7.4,-0.3,nt,nt
CN(c1ccccc1)c1ccc(/C=C(\C#N)c2nnc3n2CCCCC3)cc1[N+](=O)[O-],65.5*,11.9,1.1,-14.4,-1.7,33.5,nt
CCN(CC)S(=O)(=O)c1ccc(N/N=C(\C)c2ccncc2)nc1,4.8,2.5,5.3,-11.5,5.2,nt,nt
Cc1ccc(C(=O)Nc2nc(-c3ccccn3)cs2)s1,57.8*,1.3,31.1,-29.5,6.9,75.5*,34.6
C=CCN1C(=O)C2C(C(=O)NC3CCCC3)C3C=CC2(O3)C1C(=O)NC1CCCC1 (configuration not stated),-0.1,6.9,-0.7,6.2,0.9,nt,nt
Clc1ccc(CSc2ccc(-c3ccccn3)nn2)cc1,60.4*,-8.7,4.7,8.4,-1.1,59.6*,43.4*
Cc1[nH]n(C2=NCCS2)c(=O)c1N=Nc1cccc(C(F)(F)F)c1,55.9*,-1.9,6.4,-38.4,6.9,55.5*,36.2*
O=C(O)c1ccc(NC2=C(Cl)C(=O)c3ccccc3C2=O)cc1,100.3*,29.9,3.3,-83.5,-6.2,91.2*,53.0*
COc1ccccc1CNS(=O)(=O)c1ccc2c(c1)NC(=O)C(C)S2 (configuration not stated),17.9,3.7,0.0,3.2,-4.8,nt,nt
Cn1c(=O)c2c(SCc3cccc(C(F)(F)F)c3)nc(-c3ccco3)nc2n(C)c1=O,82.7*,9.0,5.6,-27.4,19.7,-9.4,nt
CC(=O)c1cccc(NC(=O)C(=O)c2cn(CC(=O)N3CCCCC3)c3ccccc23)c1,0.8,-2.0,4.0,-4.3,-0.9,nt,nt
CN1CCN(C(=O)CCCN2C(=O)/C(=C/c3ccccc3)SC2=S)CC1,52.5*,12.4,2.7,1.2,-3.8,33.7,30.5
COc1ccc(NC(=O)Cn2nnc(C(=O)Nc3ccc(F)c(Cl)c3)c2N)cc1,58.6*,-4.3,2.3,-15.8,0.6,33.9,83.0*
CC(=O)c1cccc(NC(=O)NNC(=O)CCC(=O)Nc2ccc(C)c(C)c2)c1,36.5,3.8,1.2,6.2,-3.1,nt,nt
O=C(NC(=C(Cl)Cl)S(=O)(=O)c1ccc(Cl)cc1)c1ccccc1,61.7*,4.5,13.3,8.8,1.7,57.8*,13.1
